IC50 data for 54 compounds are collected here from ChEMBL document CHEMBL3085765, “The synthesis, antiviral, cytostatic and cytotoxic evaluation of a new series of acyclonucleotide analogues with a 1,2,3-triazole linker” (Eur J Med Chem, 2013).

Assay type in all cases: functional, cell-based
One test relates to L1210. Briefly: Cytostatic activity against mouse L1210 cells after 2 days by coulter ZI particle counting analysis. As to conditions: L1210, 48 h. An outline of the steps:
(§1)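 Cells seeded in 96-well plates and grown with or without serial dilutions of compound, 2 days for L1210 and 3 days for CEM and HeLa. IC50 taken as concentration inhibiting cell proliferation by 50%.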

The next test deals with HeLa. Briefly: Cytostatic activity against human HeLa cells after 3 days by coulter ZI particle counting analysis. As to conditions: 72 h. The procedure, abridged: as §1
The subject of a further test is CCRF-CEM. Briefly: Cytostatic activity against human CEM cells after 3 days by coulter ZI particle counting analysis. The conditions noted are these: 72 h. The procedure, abridged:
as §1

In the case of `CCOP(=O)(Cn1cc(Cn2ccccc2=O)nn1)OCC`, the IC50 in the test on L1210, in the test on HeLa and with CCRF-CEM was over 200 µM throughout.
For `Cc1cn(Cc2cn(CCCCP(=O)(O)O)nn2)c(=O)[nH]c1=O`, the IC50 in the test with L1210, in the test on HeLa and in the test on CCRF-CEM was over 200 µM each time.
For `CCOP(=O)(CCCCn1cc(Cn2ccccc2=O)nn1)OCC`, the IC50 in the test with L1210, with HeLa and in the test with CCRF-CEM was over 200 µM each time.
Regarding `CCOP(=O)(CCCn1cc(Cn2cc(C(C)=O)c3ccccc32)nn1)OCC`, the IC50 in the test with L1210 was 164 µM; in the test with HeLa it was 19 µM; in the test with CCRF-CEM, 4.54 µM.
Take `O=c1ccn(Cc2cn(CCCCP(=O)(O)O)nn2)c(=O)[nH]1`: the IC50 in the test with L1210, with HeLa and in the test with CCRF-CEM was over 200 µM in each case.
Turning to `CCOP(=O)(CCCCn1cc(Cn2cc(C(C)=O)c3ccccc32)nn1)OCC`, the IC50 with L1210 is 200 µM; with HeLa, over 200 µM; in the test on CCRF-CEM, 12 µM.
In the same order, the values of `CCOP(=O)(CCCCn1cc(Cn2c(=O)c3c(ncn3C)n(C)c2=O)nn1)OCC` are over 200 µM, over 200 µM and over 200 µM.
In the same order, the values of `CCOP(=O)(Cn1cc(Cn2cnc3c2c(=O)n(C)c(=O)n3C)nn1)OCC` are over 200 µM, over 200 µM and over 200 µM.
Turning to `CCOP(=O)(CCn1cc(Cn2ccccc2=O)nn1)OCC`, the IC50 in the test on L1210, with HeLa and in the test on CCRF-CEM was over 200 µM in each case.
With `CCOP(=O)(OCC)C(O)CCn1cc(Cn2ncc(=O)[nH]c2=O)nn1` (configuration not stated), the IC50 in the test on L1210, in the test on HeLa and with CCRF-CEM was over 200 µM in each case.
`O=C(c1ccccc1)n1c(=O)c2ccccc2n(Cc2cn(CCCP(=O)(O)O)nn2)c1=O`: the IC50 in the test on L1210, in the test on HeLa and with CCRF-CEM was over 200 µM each time.
Consider `CCOP(=O)(OCC)C(O)CCn1cc(Cn2ccc(NC(C)=O)nc2=O)nn1` (configuration not stated), for which the 50% inhibitory concentration (IC50) in the test with L1210, in the test on HeLa and with CCRF-CEM was over 200 µM throughout.
Turning to `CCOP(=O)(OCC)C(O)Cn1cc(Cn2cnc3c2c(=O)n(C)c(=O)n3C)nn1` (configuration not stated), the IC50 in the test with L1210, in the test with HeLa and with CCRF-CEM was over 200 µM throughout.
For the compound `CCOP(=O)(Cn1cc(Cn2c(Cl)nc3c2c(=O)n(C)c(=O)n3C)nn1)OCC`, the IC50 in the test on L1210, in the test with HeLa and with CCRF-CEM was over 200 µM in each case.
Regarding `CCOP(=O)(OCC)C(O)CCn1cc(Cn2cc(C)c(=O)[nH]c2=O)nn1` (configuration not stated), the half-inhibitory concentration (IC50) with L1210, with HeLa and in the test with CCRF-CEM was over 200 µM in each case.
`Cn1c(=O)c2c(nc(Cl)n2Cc2cn(CCCP(=O)(O)O)nn2)n(C)c1=O`: the half-maximal inhibitory concentration (IC50) in the test with L1210, in the test with HeLa and in the test on CCRF-CEM was over 200 µM throughout.
Turning to `CCOP(=O)(CCCCn1cc(Cn2ccc(=O)[nH]c2=O)nn1)OCC`, the IC50 in the test on L1210, with HeLa and in the test on CCRF-CEM was over 200 µM in each case.
For `CCOP(=O)(CCn1cc(Cn2cnc3c2c(=O)n(C)c(=O)n3C)nn1)OCC`, the IC50 in the test on L1210, in the test on HeLa and in the test on CCRF-CEM was over 200 µM throughout.
Take `CCOP(=O)(Cn1cc(Cn2cnc3cc(C)c(C)cc32)nn1)OCC`: the IC50 in the test on L1210 is over 200 µM; with HeLa, 42 µM; with CCRF-CEM it was 97 µM.
For `CCOP(=O)(CCn1cc(Cn2cnc3cc(C)c(C)cc32)nn1)OCC`, the IC50 in the test on L1210 was at least 200 µM; with HeLa, over 200 µM; with CCRF-CEM, 23.4 µM.
Turning to `CCOP(=O)(Cn1cc(Cn2c(=O)c3c(ncn3C)n(C)c2=O)nn1)OCC`, the IC50 is over 200 µM in the test with L1210, at least 149 µM with HeLa and over 200 µM with CCRF-CEM.
Take `CCOP(=O)(CC(O)Cn1cc(Cn2c(=O)c3c(ncn3C)n(C)c2=O)nn1)OCC` (configuration not stated): the 50% inhibitory concentration (IC50) in the test with L1210, in the test with HeLa and with CCRF-CEM was over 200 µM throughout.
Take `CCOP(=O)(CCn1cc(Cn2cc(C(C)=O)c3ccccc32)nn1)OCC`: the IC50 in the test with L1210 worked out at 197 µM; in the test on HeLa, 18 µM; in the test on CCRF-CEM, 11.4 µM.
Take `CCOP(=O)(CC(O)Cn1cc(Cn2ccccc2=O)nn1)OCC` (configuration not stated): the IC50 in the test on L1210, in the test with HeLa and with CCRF-CEM was over 200 µM in each case.
With `CCOP(=O)(OCC)C(O)CCn1cc(Cn2cnc3cc(C)c(C)cc32)nn1` (configuration not stated), the figures for the IC50 in the test on L1210, in the test on HeLa and with CCRF-CEM were over 200 µM, over 200 µM and 163 µM, respectively.
Take `O=C(c1ccccc1)n1c(=O)ccn(Cc2cn(CCCP(=O)(O)O)nn2)c1=O`: the IC50 with L1210, in the test with HeLa and in the test with CCRF-CEM was over 200 µM each time.
For the compound `CCOP(=O)(CC(O)Cn1cc(Cn2c(Cl)nc3c2c(=O)n(C)c(=O)n3C)nn1)OCC` (configuration not stated), the 50% inhibitory concentration (IC50) with L1210, with HeLa and with CCRF-CEM was over 200 µM each time.
For the compound `CCOP(=O)(CCCCn1cc(Cn2cnc3c2c(=O)n(C)c(=O)n3C)nn1)OCC`, the IC50 in the test with L1210, with HeLa and in the test on CCRF-CEM was over 200 µM throughout.
In the case of `CCOP(=O)(CCCn1cc(Cn2cnc3c2c(=O)n(C)c(=O)n3C)nn1)OCC`, the IC50 in the test with L1210, with HeLa and in the test with CCRF-CEM was over 200 µM throughout.
With `CCOP(=O)(CCn1cc(Cn2c(Cl)nc3c2c(=O)n(C)c(=O)n3C)nn1)OCC`, the IC50 in the test on L1210 was over 200 µM; in the test on HeLa, 200 µM; in the test with CCRF-CEM, over 200 µM.
Regarding `CCOP(=O)(CCCCn1cc(Cn2ccc(NC(C)=O)nc2=O)nn1)OCC`, the IC50 in the test with L1210, with HeLa and with CCRF-CEM was over 200 µM throughout.
Consider `CCOP(=O)(OCC)C(O)Cn1cc(Cn2cnc3cc(C)c(C)cc32)nn1` (configuration not stated), for which the IC50 in the test on L1210, in the test with HeLa and with CCRF-CEM was over 200 µM each time.
Consider `CCOP(=O)(CCCCn1cc(Cn2cnc3cc(C)c(C)cc32)nn1)OCC`, for which the figures for the IC50 in the test on L1210, with HeLa and with CCRF-CEM were over 200 µM, 172 µM and 24.7 µM, respectively.
Consider `CCOP(=O)(Cn1cc(Cn2c(=O)n(C(=O)c3ccccc3)c(=O)c3ccccc32)nn1)OCC`, for which the results for the IC50 in the test on L1210, in the test with HeLa and with CCRF-CEM were over 200 µM, at least 89 µM and at least 72 µM, respectively.
In the same order, the values of `CCOP(=O)(CCCCn1cc(Cn2c(Cl)nc3c2c(=O)n(C)c(=O)n3C)nn1)OCC` are over 200 µM, over 200 µM and over 200 µM.
In the case of `CCOP(=O)(OCC)C(O)CCn1cc(Cn2cnc3c2c(=O)n(C)c(=O)n3C)nn1` (configuration not stated), the IC50 in the test on L1210, with HeLa and in the test with CCRF-CEM was over 200 µM throughout.
Consider `CCOP(=O)(OCC)C(O)CCn1cc(Cn2ccc(=O)[nH]c2=O)nn1` (configuration not stated), for which the IC50 in the test with L1210, in the test on HeLa and in the test on CCRF-CEM was over 200 µM each time.
As to `CCOP(=O)(CCCCn1cc(Cn2ncc(=O)[nH]c2=O)nn1)OCC`, the IC50 with L1210, in the test on HeLa and in the test on CCRF-CEM was over 200 µM each time.
For `CCOP(=O)(CCCn1cc(Cn2ccccc2=O)nn1)OCC`, the IC50 with L1210, in the test with HeLa and in the test with CCRF-CEM was over 200 µM throughout.
With `CCOP(=O)(OCC)C(O)Cn1cc(Cn2c(=O)n(C(=O)c3ccccc3)c(=O)c3ccccc32)nn1` (configuration not stated), the IC50 is over 200 µM with L1210, over 200 µM in the test with HeLa and at least 77 µM with CCRF-CEM.
Regarding `CCOP(=O)(OCC)C(O)Cn1cc(Cn2c(Cl)nc3c2c(=O)n(C)c(=O)n3C)nn1` (configuration not stated), the IC50 in the test on L1210, in the test with HeLa and with CCRF-CEM was over 200 µM each time.
On to `CCOP(=O)(CCn1cc(Cn2ncc(=O)[nH]c2=O)nn1)OCC`, for which the IC50 in the test with L1210, with HeLa and in the test on CCRF-CEM was over 200 µM each time.
As for `CCOP(=O)(CCCCn1cc(Cn2cc(C)c(=O)[nH]c2=O)nn1)OCC`, the IC50 in the test on L1210, with HeLa and with CCRF-CEM was over 200 µM throughout.
In the case of `Nc1ncnc2c1ncn2Cc1cn(CCCCP(=O)(O)O)nn1`, the 50% inhibitory concentration (IC50) in the test with L1210, with HeLa and in the test on CCRF-CEM was over 200 µM throughout.
For `CCOP(=O)(CC(O)Cn1cc(Cn2cc(C(C)=O)c3ccccc32)nn1)OCC` (configuration not stated), the IC50 in the test with L1210 was over 200 µM; with HeLa it was 97 µM; in the test on CCRF-CEM, 43 µM.
The matching figures for `CCOP(=O)(CCCn1cc(Cn2cnc3cc(C)c(C)cc32)nn1)OCC`: 189 µM, 101 µM and 14 µM.
With `Cc1cc2ncn(Cc3cn(CCCP(=O)(O)O)nn3)c2cc1C`, the IC50 in the test with L1210, with HeLa and in the test on CCRF-CEM was over 200 µM each time.
For `CCOP(=O)(Cn1cc(Cn2cc(C(C)=O)c3ccccc32)nn1)OCC`, the IC50 stood at 72 µM in the test with L1210, 11 µM with HeLa and 2.78 µM in the test on CCRF-CEM.
As to `CCOP(=O)(OCC)C(O)CCn1cc(Cn2c(=O)c3c(ncn3C)n(C)c2=O)nn1` (configuration not stated), the IC50 with L1210, with HeLa and with CCRF-CEM was over 200 µM each time.
For `CCOP(=O)(OCC)C(O)CCn1cc(Cn2cc(C(C)=O)c3ccccc32)nn1` (configuration not stated), the figures for the IC50 in the test on L1210, with HeLa and in the test with CCRF-CEM were 124 µM, over 200 µM and 100 µM, respectively.
The matching figures for `CCOP(=O)(CCCn1cc(Cn2ncc(=O)[nH]c2=O)nn1)OCC`: over 200 µM, over 200 µM and over 200 µM.
For `CCOP(=O)(OCC)C(O)CCn1cc(Cn2c(=O)n(C(=O)c3ccccc3)c(=O)c3ccccc32)nn1` (configuration not stated), the figures for the IC50 with L1210, in the test with HeLa and with CCRF-CEM were over 200 µM, over 200 µM and 70 µM, respectively.
As to `CCOP(=O)(OCC)C(O)CCn1cc(Cn2ccccc2=O)nn1` (configuration not stated), the IC50 in the test with L1210, with HeLa and in the test on CCRF-CEM was over 200 µM each time.
Regarding `CCOP(=O)(OCC)C(O)Cn1cc(Cn2c(=O)c3c(ncn3C)n(C)c2=O)nn1` (configuration not stated), the IC50 with L1210, in the test on HeLa and in the test with CCRF-CEM was over 200 µM throughout.
